Assay results reported in paper PMC5643981 (Chemical Science, 2017).
Marks after values point to notes of the source that are not given here.

Key:
[1] = tested on: Pseudomonas aeruginosa strain PAO1 biofilm; assay: Dispersal of preformed biofilm; type: cell-based
Method in brief: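 Biofilm formed 24 h at 37 °C, static, in 0.25% (w/v) nutrient broth no. 2 from washed overnight PAO1 (OD600 1) without compound. Wells washed twice with water, then given sterile-filtered test compound plus polymyxin B in the same broth for another 24 h at 37 °C, static. After two washes, stained with 0.5 mM WST-8 + 20 μM phenazine ethosulfate (2.5–3 h, 37 °C); supernatant A450 read.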

[2] = tested on: Pseudomonas aeruginosa strain PAO1 biofilm; assay: Biofilm inhibition; type: cell-based
Method in brief: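 PAO1 grown overnight in LB at 37 °C with 180 rpm shaking, washed in 0.25% (w/v) nutrient broth no. 2 and set to OD600 1. 20 μL goes into 180 μL of the same medium with sterile-filtered test compound and polymyxin B. Incubated humid, static, 24–25 h at 37 °C, washed twice with water. Viability read by 0.5 mM WST-8 + 20 μM phenazine ethosulfate (2.5–3 h, 37 °C), supernatant A450.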

## Polymyxin B [Pmx]
[1]; Measured with 8 μg mL^–1 of 29b in the presence of 1.5 μg mL^–1 of Pmx
  Dispersal, Pmx with 29b: 100% ^i
[1]; Measured with 8 μg mL^–1 of 36b in the presence of 1.5 μg mL^–1 of Pmx
  Dispersal, Pmx with 36b: 100% ^i
[2]; Pmx in the presence of 0.5 μg mL^–1 36b
  MBIC of Pmx +0.5 μg mL^–1 36b: 1.5 μg mL^–1
[2]; Pmx in the presence of 1 μg mL^–1 29b
  MBIC of Pmx +1 μg mL^–1 29b: 1.5 μg mL^–1
